Results taken from ChEMBL document CHEMBL1154480, “Synthesis and evaluation of 4-amino-3,4-dihydro-2H-naphthalen-1-one derivatives as mast cell stabilising and anti-inflammatory compounds” (Eur J Med Chem, 2008).
Each block holds one molecule with its values, some of them ahead of it. Calls of active or inactive are those of the source. The calls are words filed in the database; no cut-off is given here.

Columns and labels:
Mast cell [1] = assay: Inhibition of compound-48/80 induced degranulation in Wistar rat peritoneal mast cells assessed as histamine release at 20 uM by spectrophotometry
Mus musculus = assay: Antiinflammatory activity in Laca mouse assessed as inhibition of arachidonic acid-induced ear oedema at 300 ug/ear; assay type: functional
How it was run: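 Male Laca mice (25-30 g), groups of five, sedated with sodium pentobarbitone 60 mg kg-1 i.p. Compound or indomethacin at 300 µg ear-1 and arachidonic acid at 1 mg ear-1, all in acetone. 5 mm punch biopsies taken from both ears and weighed; left-ear weight subtracted from right. Inhibition calculated against the AA-only group. Student's t-test; at least 5 animals.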

Mast cell [2] = assay: Inhibition of A23187-induced degranulation in Wistar rat peritoneal mast cells assessed as histamine release by spectrophotometry
Mast cell [3] = assay: Inhibition of compound-48/80 induced degranulation in Wistar rat peritoneal mast cells assessed as histamine release by spectrophotometry
Mast cell [4] = assay: Inhibition of concanavalin A-induced degranulation in Wistar rat peritoneal mast cells assessed as histamine release by spectrophotometry
Mast cell [5] = assay: Inhibition of compound-48/80 induced degranulation in Wistar rat peritoneal mast cells assessed as histamine release at 20 uM by spectrophotometry; assay type: functional
How it was run: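 Peritoneal cells recovered by lavage with 15 ml HEPES buffer at 37 °C from a female Wistar rat (250-300 g). Cells washed by centrifugation, >90% viable, about 1.4% mast cells. Stopped with iced buffer; released histamine measured by o-phthalaldehyde spectrophotometry. Mean of at least five experiments, SE given.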

Mast cell [6] = assay: Inhibition of compound-48/80 induced degranulation in Wistar rat peritoneal mast cells assessed as histamine release by spectrophotometry; assay type: functional, cell-based
How it was run: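 Female Wistar rat (250-300 g) peritoneal lavage cells in HEPES buffer, unpurified, preincubated with compound across a dose range. Stopped with iced buffer; histamine release measured spectrophotometrically as o-phthalaldehyde complex. IC50 derived from dose-response curve fitting.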

Structure (SMILES): CN(C1CCCC1)C1CCC(=O)c2ccccc21 (centres undefined)
inhibition at 20 µM (Mast cell [1]): 43%

Structure (SMILES): CC(=O)N(C1CCCC1)C1CCC(=O)c2ccccc21 (centres undefined)
inhibition (INH) (Mus musculus): 2%

Structure (SMILES): O=C1CCC(N(C(=O)Cc2ccccc2)C2CCCC2)c2ccccc21 (centres undefined)
inhibition (INH) (Mus musculus): 53%

IC50 (Mast cell [2]): 280 nM
IC50 (Mast cell [3]): 2400 nM
IC50 (Mast cell [4]): 7200 nM
Structure (SMILES): O=C1CCC(N(Cc2ccccc2)C2CCCC2)c2ccccc21 (centres undefined)
inhibition at 20 µM (Mast cell [1]): 99%

Structure (SMILES): COc1ccc2c(c1)c(CC(=O)O)c(C)n2C(=O)c1ccc(Cl)cc1 [INDOMETHACIN]
inhibition (INH) (Mus musculus): 74%

Structure (SMILES): CCC(=O)NC1CCC(=O)c2ccccc21 (centres undefined)
inhibition (INH) (Mus musculus): 11%

Structure (SMILES): N#Cc1ccc(CN(C2CCCC2)C2CCC(=O)c3ccccc32)cc1 (centres undefined)
inhibition at 20 µM (Mast cell [1]): 67%

Structure (SMILES): CN(Cc1ccccc1)C1CCC(=O)c2ccccc21 (centres undefined)
Activity (Mast cell [5]): inactive
Activity (Mast cell [6]): inactive

Structure (SMILES): O=C1CCC(N(Cc2ccc3ccccc3c2)C2CCCC2)c2ccccc21 (centres undefined)
inhibition at 20 µM (Mast cell [1]): 77%

Structure (SMILES): CC(=O)c1ccccc1CN(C)Cc1ccccc1
Activity (Mast cell [5]): inactive
Activity (Mast cell [6]): inactive

Structure (SMILES): COc1cc(CN(C2CCCC2)C2CCC(=O)c3ccccc32)cc(OC)c1OC (centres undefined)
Activity (Mast cell [5]): inactive

Structure (SMILES): O=C1CCC(N(Cc2ccc([N+](=O)[O-])cc2)C2CCCC2)c2ccccc21 (centres undefined)
inhibition at 20 µM (Mast cell [1]): 65%

Structure (SMILES): C=CCN(C1CCCC1)C1CCC(=O)c2ccccc21 (centres undefined)
Activity (Mast cell [5]): inactive

Structure (SMILES): O=C(O)c1cc(=O)c2c(OCC(O)COc3cccc4oc(C(=O)O)cc(=O)c34)cccc2o1 [CROMOLYN SODIUM]
inhibition at 20 µM (Mast cell [1]): 10%
